Measured values taken from ChEMBL document CHEMBL4270543, “Synthesis and biological evaluation of (1-aryl-1H-pyrazol-4-yl) (3,4,5-trimethoxyphenyl)methanone derivatives as tubulin inhibitors” (Eur J Med Chem, 2018).
Active and inactive are the calls of the source. The rule behind the calls is not given here.

Tests used:
A549 = assay: Antiproliferative activity against human A549 cells after 72 hrs by MTT assay; type: functional, cell-based; conditions: A549, 72 h
How it was run: (§1)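 Human tumour cells were exposed to the compound for 72 h, and growth was read by standard MTT assay. IC50 is the concentration giving 50% inhibition, taken as the average of three parallel experiments.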

L929 = assay: Cytotoxicity against mouse L929 cells after 72 hrs by MTT assay; type: cell-based; conditions: L929, 72 h
HT-1080 = assay: Antiproliferative activity against human HT1080 cells after 72 hrs by MTT assay; type: functional, cell-based; conditions: HT-1080, 72 h; how it was run: as §1
Tubulin (Homo sapiens) = Tubulin (Homo sapiens) (UniProt P68371+Q9H4B7+P0DPH7+P68366+Q13509+Q71U36+P04350+Q3ZCM7+P07437+P68363+Q9BQE3+Q6PEY2+Q13885+Q9BVA1+Q9BUF5); assay: Inhibition of tubulin polymerization in human SGC7901 cells assessed as disruption of microtubule formation at 2 times antiproliferative IC50 after 24 hrs by DAPI staining based immunofluorescence microscopic method; type: cell-based
How it was run: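 SGC-7901 cells were treated for 24 h at 2-fold their antiproliferative IC50. Cells were stained with anti-α-tubulin-FITC antibody and then DAPI for DNA, and the microtubule network was examined by confocal microscopy.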

SGC-7901 [1] = assay: Antiproliferative activity against human SGC7901 cells after 72 hrs by MTT assay; type: functional, cell-based; conditions: SGC-7901, 72 h; how it was run: as §1
Sus scrofa [2] = species on record: Sus scrofa; assay: Inhibition of porcine brain tubulin polymerization at 2.5 uM preincubated for 1 min followed by GTP addition measured at 1 min time interval for 90 mins by fluorescence assay
How it was run: (§2)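 Run with a commercial tubulin polymerization kit following the manufacturer's protocol. Tubulin was pre-incubated for 1 min with compound (2.5, 5, 10 or 20 µM) or DMSO vehicle, then GTP was added to start polymerization. Reactions were monitored at 37 °C.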

Sus scrofa [3] = species on record: Sus scrofa; assay: Inhibition of porcine brain tubulin polymerization at 5 uM preincubated for 1 min followed by GTP addition measured at 1 min time interval for 90 mins by fluorescence assay; how it was run: as §2
SGC-7901 [4] = assay: Cell cycle arrest in human SGC7901 cells assessed as accumulation at G2/M phase at 27 to 108 nM after 24 hrs by propidium iodide staining based flow cytometry (reference value: 15%); type: functional
[5] = (§3) Inhibition of porcine brain tubulin polymerization preincubated for 1 min followed by GTP addition measured at 1 min time interval for 90 mins by fluorescence assay; set-up: species or system Sus scrofa; how it was run: as §2
Sus scrofa [6] = species on record: Sus scrofa; assay: as §3; how it was run: as §2
SGC-7901 [7] = assay: Cell cycle arrest in human SGC7901 cells assessed as accumulation at G2/M phase after 24 hrs by propidium iodide staining based flow cytometry; type: functional
How it was run: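 SGC-7901 cells were treated for 24 h with a vehicle control run in parallel. Cell-cycle phase distribution was obtained by flow cytometry, with G2/M accumulation as the read-out.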

SMILES | IC50 (A549) | IC50 (HT-1080) | IC50 (SGC-7901 [1]) | further results
COc1cc(C(=O)c2csc(-c3ccccc3)n2)cc(OC)c1OC | 0.032 µM | 0.027 µM | 0.023 µM | IC50 (L929): 21 µM; inhibition (Tubulin (Homo sapiens)): Active; inhibition (Sus scrofa [2]): Active
CCc1ccc(-n2cc(C(=O)c3cc(OC)c(OC)c(OC)c3)cn2)cc1 | 16.3 µM | 3.1 µM | 7.8 µM | –
COc1cc(C(=O)c2cnn(-c3ccccc3Cl)c2)cc(OC)c1OC | > 30 µM | > 30 µM | > 30 µM | –
COc1cc(C(=O)c2cnn(-c3cccc(Cl)c3)c2)cc(OC)c1OC | 20.4 µM | 3.7 µM | 16.7 µM | –
CC(=O)O[C@H]1C(=O)[C@@]2(C)[C@H]([C@H](OC(=O)c3ccccc3)[C@]3(O)C[C@H](OC(=O)[C@H](O)[C@@H](NC(=O)c4ccccc4)c4ccccc4)C(C)=C1C3(C)C)[C@]1(OC(C)=O)CO[C@@H]1C[C@@H]2O | – | – | – | inhibition (Sus scrofa [3]): inactive
COc1cc(C(=O)c2cnn(-c3ccccc3Br)c2)cc(OC)c1OC | > 30 µM | > 30 µM | > 30 µM | –
COc1cc(/C(=N\O)c2cnn(-c3ccc(C)cc3)c2)cc(OC)c1OC (mixture of isomers) | 0.14 µM | 0.09 µM | 0.071 µM | IC50 (L929): 96.2 µM
COc1cc(C(=O)c2cnn(-c3ccc(C)cc3C)c2)cc(OC)c1OC | > 30 µM | 22.6 µM | > 30 µM | –
COc1ccc(-n2cc(C(=O)c3cc(OC)c(OC)c(OC)c3)cn2)cc1 | 18.7 µM | > 30 µM | 17.9 µM | –
COc1cc(C(=O)c2cnn(-c3cccc(Br)c3)c2)cc(OC)c1OC | > 30 µM | > 30 µM | > 30 µM | –
COc1cc(C(=O)c2cnn(-c3cc(C)cc(C)c3)c2)cc(OC)c1OC | 2.3 µM | 1.6 µM | 1.9 µM | –
COc1cc(C(=O)c2cnn(-c3cccc(Cl)c3C)c2)cc(OC)c1OC | > 30 µM | > 30 µM | > 30 µM | –
COc1cc(C(=O)c2cnn(-c3ccccc3C)c2)cc(OC)c1OC | > 30 µM | > 30 µM | > 30 µM | –
COc1cc(C(=O)c2cnn(-c3ccccc3)c2)cc(OC)c1OC | 8.6 µM | 19.4 µM | > 30 µM | –
COc1cc(C(=O)c2cnn(-c3cc(C)ccc3C)c2)cc(OC)c1OC | 2.6 µM | 12.9 µM | 3.7 µM | –

The next lines start with results.

IC50 (A549) | IC50 (HT-1080) | IC50 (SGC-7901 [1]) | SMILES | further results
> 30 µM | > 30 µM | > 30 µM | COc1cc(C(=O)c2cnn(-c3ccccc3Cl)c2N)cc(OC)c1OC | –
11.3 µM | 5 µM | 24.7 µM | COc1cc(C(=O)c2cnn(-c3ccccc3)c2N)cc(OC)c1OC | –
> 30 µM | > 30 µM | > 30 µM | COc1cc(C(=O)c2cnn(-c3ccccc3C)c2N)cc(OC)c1OC | –
> 30 µM | > 30 µM | > 30 µM | COc1cc(C(=O)c2cnn(-c3cccc(Cl)c3)c2N)cc(OC)c1OC | –
> 30 µM | 17 µM | > 30 µM | COc1cc(C(=O)c2cnn(-c3ccc(C(C)C)cc3)c2)cc(OC)c1OC | –
> 30 µM | > 30 µM | > 30 µM | COc1cc(C(=O)c2cnn(-c3ccc(C)cc3C)c2N)cc(OC)c1OC | –
> 30 µM | > 30 µM | > 30 µM | COc1cc(C(=O)c2cnn(-c3ccc(Cl)cc3)c2N)cc(OC)c1OC | –
> 30 µM | > 30 µM | > 30 µM | COc1cc(C(=O)c2cnn(-c3ccccc3Br)c2N)cc(OC)c1OC | –
> 30 µM | > 30 µM | > 30 µM | COc1cc(C(=O)c2cnn(-c3ccc(Cl)cc3)c2)cc(OC)c1OC | –
20.6 µM | > 30 µM | 29.6 µM | COc1cc(C(=O)c2cnn(-c3ccc(C)cc3)c2N)cc(OC)c1OC | –
> 30 µM | > 30 µM | > 30 µM | CCc1ccc(-n2ncc(C(=O)c3cc(OC)c(OC)c(OC)c3)c2N)cc1 | –
> 30 µM | > 30 µM | > 30 µM | COc1cc(C(=O)c2cnn(-c3ccc(F)cc3)c2N)cc(OC)c1OC | –
> 30 µM | > 30 µM | > 30 µM | COc1cc(C(=O)c2cnn(-c3cccc(Br)c3)c2N)cc(OC)c1OC | –
14 µM | 2.8 µM | 6.5 µM | COc1cc(C(=O)c2cnn(-c3ccc(F)cc3)c2)cc(OC)c1OC | –
0.11 µM | 0.16 µM | 0.054 µM | COc1cc(C(=O)c2cnn(-c3ccc(C)cc3)c2)cc(OC)c1OC | Activity (SGC-7901 [4]): <=68%; IC50 (L929): 65.7 µM; IC50 [5]: 9.17 µM; inhibition (Sus scrofa [6]): Dose-dependent effect; inhibition (Tubulin (Homo sapiens)): Active; Activity (SGC-7901 [7]): Dose-dependent effect
> 30 µM | > 30 µM | > 30 µM | COc1cc(C(=O)c2cnn(-c3ccc(C(C)C)cc3)c2N)cc(OC)c1OC | –
> 30 µM | > 30 µM | > 30 µM | COc1ccc(-n2ncc(C(=O)c3cc(OC)c(OC)c(OC)c3)c2N)cc1 | –
> 30 µM | > 30 µM | > 30 µM | COc1cc(C(=O)c2cnn(-c3cc(C)ccc3C)c2N)cc(OC)c1OC | –
> 30 µM | > 30 µM | > 30 µM | COc1cc(C(=O)c2cnn(-c3cc(C)cc(C)c3)c2N)cc(OC)c1OC | –
> 30 µM | > 30 µM | > 30 µM | COc1cc(C(=O)c2cnn(-c3cccc(Cl)c3C)c2N)cc(OC)c1OC | –
